Only some compounds are listed: those with a hit (about 2.5% of all), similar ones and a draw of the others.
Rin1 Abl inh: blocks binding of human Rin1 to Abl | P00519+Q13671 | TR-FRET Rin1/Abl binding, biochemical | inhibition, % at 7.35 µM | hit rate 0.4% among 360,000; in the data active means inhibition above about 5%, passing the limit was not always enough
ABHD5 PLIN5 PPI: blocks binding of human ABHD5 to perilipin-5. AID 602281. Split G. princeps luciferase complementation, luminescence, 4 h. Q00G26+Q8WTS1. hit rate 0.78% among 360,000. inhibition, % at 4 µM;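 active means inhibition above the mean inhibition across every tested compound plus 3 SD, cut at about 22% in these data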
MBD2 DNA inh: inhibitors of human MBD2 binding to methylated oligonucleotide | TR-FRET | inhibition, % at 4.4 µM | hit rate 0.31% among 370,000 | AID 686964; in the data active means inhibition above about 13%
Target sequence (Q9UBB5 whole entry, looked up): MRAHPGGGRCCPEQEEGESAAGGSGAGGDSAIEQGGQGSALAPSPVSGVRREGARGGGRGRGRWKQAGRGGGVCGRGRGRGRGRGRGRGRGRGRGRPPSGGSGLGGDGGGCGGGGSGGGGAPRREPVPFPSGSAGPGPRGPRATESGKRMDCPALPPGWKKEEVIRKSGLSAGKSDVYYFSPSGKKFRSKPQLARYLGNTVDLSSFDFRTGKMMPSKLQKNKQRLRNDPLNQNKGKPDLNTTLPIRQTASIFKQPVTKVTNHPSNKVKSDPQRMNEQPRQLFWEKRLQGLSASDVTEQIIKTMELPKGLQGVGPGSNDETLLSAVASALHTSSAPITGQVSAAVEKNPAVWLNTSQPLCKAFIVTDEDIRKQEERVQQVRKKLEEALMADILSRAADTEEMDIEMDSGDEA
UHRF1 MBD2 ctr: blocks human UHRF1 binding to methylated DNA; UHRF1 binding to methylated oligo, TR-FRET; inhibition, % at 4.4 µM; hit rate 0.75% among 370,000; AID 687016; in the data active means inhibition above about 21%;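 further: UHRF1 SRA domain binding a hemimethylated CpG hairpin DNA probe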
B2AR ag: agonists of human beta-2 adrenergic receptor inducing internalization; P07550; Am2.2-beta2AR cells, FAP receptor internalization, flow cytometry; response, % (no concentration beside the values); hit rate 0.43% among 340,000;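 active means response above a set limit, near 3 SD of response in nonfluorescent compounds, cut at about 42% in these data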
Arrestin-AP2 inh: inhibitors of human beta-arrestin and AP2 interaction; AID 504490; hit rate 0.31% among 340,000; inhibition, % at 10 µM; FITC-arrestin peptide / GST-AP2 beads, flow cytometry; AP2 beta2 appendage carries R879A mutation;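 active means inhibition above a set limit, near 3 SD of compounds lacking own fluorescence, cut at about 54% in these data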
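Material – AP2 appendage R879A on GSH beads · Buffer or medium – PBS with 0.05% Tween 20 and 0.1% BSA · Probe or stimulus – fluorescein-tagged arrestin peptide at 50 nM final · Incubation – compound with beads 12 min RT, then probe 1 h RT · Detection – high-throughput flow cytometry of beads, ex 488, em 535 nm · Evaluation – percent response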
Each line names hits and unclear results; the compound was inactive in the other large screens.

O=C(CO/N=C/c1ccccc1O)N1CCc2ccccc21	B2AR ag 72
Cc1nc(N2N=C(c3ccc(Cl)cc3)CC2c2ccco2)sc1C(=O)N(C)C (centres undefined)	ABHD5 PLIN5 PPI 22
CCC(C)n1c(SC(C)C#N)nc2ccccc2c1=O (centres undefined)	UHRF1 MBD2 ctr 28
C[C@H](CO)N1C[C@H](C)[C@@H](CN(C)C(=O)Nc2ccc3c(c2)OCCO3)OCc2cn(nn2)CCCC1=O	none (no result: Rin1 Abl inh, ABHD5 PLIN5 PPI, B2AR ag, Arrestin-AP2 inh)
Cc1ccc(S(=O)(=O)N(C)C[C@@H]2OCCCC[C@H](C)Oc3ccc(NC(=O)Nc4ccc(F)cc4)cc3C(=O)N([C@H](C)CO)C[C@H]2C)cc1	none (no result: B2AR ag, Arrestin-AP2 inh)
O=C(O)CCNc1cc(N2CCN(C(=O)c3ccco3)CC2)c2noc3c2c1C(=O)c1ccccc1-3	none
O=c1[nH][nH]c2c1[C@@H](c1ccc(F)cc1)O[C@H](CCc1ccccc1)C2	UHRF1 MBD2 ctr 29 (no result: Rin1 Abl inh, B2AR ag, Arrestin-AP2 inh)
CCCN1CCS(=O)(=O)N(Cc2cn(Cc3ccccc3)nn2)C(C(=O)OC)C1 (centres undefined)	none (no result: Rin1 Abl inh, ABHD5 PLIN5 PPI, B2AR ag, Arrestin-AP2 inh)
O=C(COC(=O)c1cc(=O)[nH]c2ccccc12)NC1CCCC1	UHRF1 MBD2 ctr 30
Cc1ccc(C(=O)N2CCC(C)CC2)cc1NC1=NC2CS(=O)(=O)CC2S1 (centres undefined)	none
COc1ccc(-n2c(SC/C=C/c3ccccc3)nnc2-c2cccs2)cc1	none (no result: Rin1 Abl inh, ABHD5 PLIN5 PPI, B2AR ag, Arrestin-AP2 inh)
C=CCN1C(=O)[C@@H](CC(=O)N2CCCCC2)[C@]2(C(=O)OC)CCCCC=C12	none (no result: Rin1 Abl inh, ABHD5 PLIN5 PPI, B2AR ag, Arrestin-AP2 inh)
COc1cc(/C=C2/C(=O)N(c3cccc(Br)c3)N=C2C)cc(OC)c1O	none
O=C(CC1C(=O)NCCN1Cc1c(F)cccc1Cl)NCCc1ccccn1 (centres undefined)	UHRF1 MBD2 ctr 26
CCOC(=O)C1=C(COC(=O)c2c(OC)cccc2OC)NC(=O)NC1C (centres undefined)	none
Cc1ccc(NC(=O)C2C3C=CC(O3)C2C(=O)O)c(C)c1 (centres undefined)	none
C=CCn1c(SCC(=O)NCCCC)nc2scc(-c3ccco3)c2c1=O	ABHD5 PLIN5 PPI 40
C[C@@H]1CCCCO[C@H](CN(C)C(=O)CCC(F)(F)F)[C@H](C)CN([C@@H](C)CO)C(=O)c2cc(NS(=O)(=O)c3ccc(Cl)cc3)ccc2O1	none (no result: Rin1 Abl inh, ABHD5 PLIN5 PPI, B2AR ag, Arrestin-AP2 inh)
COc1ccc(/C=C2\CC3(OC(=O)c4ccco4)CCCN2C3)cc1 (centres undefined)	none (no result: Rin1 Abl inh, ABHD5 PLIN5 PPI, B2AR ag, Arrestin-AP2 inh)
O=C(O)CC1CCC(=C(Cl)Cl)C1 (centres undefined)	none
C=CCN1[C@@H](C)COc2cc(F)ccc2S1(=O)=O	none (no result: Rin1 Abl inh, ABHD5 PLIN5 PPI, B2AR ag, Arrestin-AP2 inh)
CC(C)NC(=O)c1c(CSc2ccccc2)noc1C(=O)NCc1ccccc1	UHRF1 MBD2 ctr 22
COc1ccc(C)c(NC(=O)[C@@H]2CCCN2S(=O)(=O)c2cccc3cccnc23)c1	none (no result: Rin1 Abl inh, ABHD5 PLIN5 PPI, B2AR ag, Arrestin-AP2 inh)
CCOc1ccccc1C1CC(=O)Nc2cc3c(cc21)OCCO3 (centres undefined)	UHRF1 MBD2 ctr 23
C=Cc1ccc(C(=O)Nc2nnc(-c3cccnc3)s2)cc1	none (no result: Rin1 Abl inh, ABHD5 PLIN5 PPI, B2AR ag, Arrestin-AP2 inh)
CCCCCCCCN1C(=O)[C@@H](CC(=O)NCc2ccccc2)C[C@@]2(C(=O)OC)C1=C[C@H](C1CCCC1)O[C@@H]2C	none (no result: Rin1 Abl inh, ABHD5 PLIN5 PPI, B2AR ag, Arrestin-AP2 inh)
CCOC(=O)COc1ccc(S(=O)(=O)N2CCN(c3ccc(OC)cc3)CC2)cc1	UHRF1 MBD2 ctr 37
c1ccc(CN2CCC(Nc3ncnc4sccc34)CC2)cc1	none
O=C(Nc1ccc2cn[nH]c2c1)c1c(Cl)cccc1Cl	UHRF1 MBD2 ctr 22
O[C@H](COc1cccc(C(F)(F)F)c1)CN1CCC(C(O)(c2ccccc2)c2ccccc2)CC1	none (no result: Rin1 Abl inh, ABHD5 PLIN5 PPI, B2AR ag, Arrestin-AP2 inh)
O=C(NCCN1CCOCC1)c1ccc(F)cc1	none
CCOC(=O)[C@]12CCCCC/C=C\1N(CCc1ccc(Cl)cc1)C(=O)[C@H]2CC(=O)NCC12CC3CC(CC(C3)C1)C2	none (no result: Rin1 Abl inh, ABHD5 PLIN5 PPI, B2AR ag, Arrestin-AP2 inh)
O=C(NC(=O)c1cccc(F)c1)OC[C@@H]1CCCN2CCCC[C@H]12	none
COc1ccc(/C=C2\Cc3ccccc3C2=O)cc1OC	none
Cn1c(=O)cc(OCCCC(=O)Nc2cc(-c3cn[nH]c3)ccn2)c2ccccc21	none (no result: Rin1 Abl inh, ABHD5 PLIN5 PPI, B2AR ag, Arrestin-AP2 inh)
Cc1ccc(S(=O)(=O)N2CCCCC2)cc1NC(=O)COC(=O)c1ccc(O)cc1	UHRF1 MBD2 ctr 34
C(C#CCCCCCCCCC[n+]1ccccc1)#CCCCCCCCCC[n+]1ccccc1	ABHD5 PLIN5 PPI 33
COc1cc(C=C2Cc3ccccc3C2=O)cc(OC)c1OC	ABHD5 PLIN5 PPI 22 (no result: B2AR ag, Arrestin-AP2 inh)
NNC(=O)C1CC1(c1ccccc1)c1ccccc1 (centres undefined)	UHRF1 MBD2 ctr 23
COc1ccc(Cl)cc1Cn1c(C)c(C(=O)NCc2ccc3c(c2)OCCO3)sc1=O	UHRF1 MBD2 ctr 43 (no result: B2AR ag, Arrestin-AP2 inh)
Cc1cccc(C(=O)NCC(=O)NC(C)CCc2ccccc2)c1 (centres undefined)	UHRF1 MBD2 ctr 22
COC(=O)[C@]12C[C@H](CC(=O)N3CCOCC3)C(=O)N(Cc3ccc(Cl)cc3Cl)C1=C[C@H](C1CCCC1)O[C@@H]2C	none (no result: Rin1 Abl inh, ABHD5 PLIN5 PPI, B2AR ag, Arrestin-AP2 inh)
C[C@@H](NC(=O)Cn1ccc(NC(=O)OCc2ccccc2)nc1=O)c1cccc2ccccc12	none
CC(C)(C)OC(=O)N1CCC(c2ccc[nH]2)(c2c[nH]c3ccccc23)CC1	none (no result: Rin1 Abl inh, ABHD5 PLIN5 PPI, B2AR ag, Arrestin-AP2 inh)
O=C(N/N=C/c1ccc(OC(=O)c2ccc3c(c2)OCO3)cc1)c1cncc(Br)c1	B2AR ag 52
O=C(Cn1c(=O)oc2cc(S(=O)(=O)N3CCCCC3)ccc21)N1CCCCC1	UHRF1 MBD2 ctr 52
CC(=O)NN1C(=O)c2ccccc2NC1c1ccccc1F (centres undefined)	UHRF1 MBD2 ctr 63
CCC(C)Sc1ccc(-c2nc3ccccn3c2NCc2ccccc2)cc1OC (centres undefined)	none (no result: MBD2 DNA inh, UHRF1 MBD2 ctr)
COc1cccc(C(=O)Nc2ccccc2-c2ccccc2)c1	UHRF1 MBD2 ctr 22
O=C1/C(=C\c2ccco2)SC(=S)N1C1CCS(=O)(=O)C1 (centres undefined)	UHRF1 MBD2 ctr 54
CCOc1ccc(OCCCC(=O)N2CCN(S(=O)(=O)c3ccc(Cl)cc3)CC2)cc1	Rin1 Abl inh 58
Clc1cc(Br)ccc1OCCCNCc1ccccc1	ABHD5 PLIN5 PPI 22
O=C1OC(c2cccs2)=N/C1=C/c1ccc(-c2cccc(C(=O)O)c2)o1	UHRF1 MBD2 ctr 44
S=C(NCc1ccccc1)NC1CCSc2ccccc21 (centres undefined)	UHRF1 MBD2 ctr 24
O=C(CSc1nc2[nH]ncc2c(=O)n1-c1ccccc1)c1ccc2c(c1)OCCO2	none
COc1ccc(N2C(=O)CC(Sc3nnnn3-c3ccc(F)cc3)C2=O)cc1 (centres undefined)	ABHD5 PLIN5 PPI 52
O=C(OC12CCCN(C1)/C(=C/c1ccncc1)C2)c1ccco1 (centres undefined)	none (no result: Rin1 Abl inh, ABHD5 PLIN5 PPI, B2AR ag, Arrestin-AP2 inh)
C[C@H]1C2CC(OC(=O)Nc3cccc(F)c3)C(C2)[C@H]2CCCCN21 (some centres undefined)	none (no result: Rin1 Abl inh, ABHD5 PLIN5 PPI, B2AR ag, Arrestin-AP2 inh)
